In ChEMBL document CHEMBL1933027, “Time-dependent botulinum neurotoxin serotype A metalloprotease inhibitors” (Bioorg Med Chem, 2011):
Activity calls are given as the source filed them. No cut-off for these calls is given here. Peptide text beside a SMILES is read from it. * marks the point of attachment. X1 = O=C(C(S)Cc1ccccc1)*

Columns and labels:
[1] = target: T1, Botulinum neurotoxin type A (Clostridium botulinum, UniProt P0DPI0); test: Inhibition of Clostridium botulinum BoNT/A light chain-mediated SNAP-25 substrate cleavage after 40 mins by FRET assay
How it was run: (§1)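 Recombinant BoNT/A LC at 2 nM was incubated with 20 μM SNAP-25 peptide (AA 187–203, DnpK/daciaC-labelled) for 40 min at 37 °C. Cleaved-substrate fluorescence was read at 485 nm with excitation at 398 nm. IC50 is the compound concentration giving 50% inhibition, averaged over two experiments.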

[2] = target: T2, Lethal factor (Bacillus anthracis, UniProt P15917); test: Inhibition of Bacillus anthracis lethal factor using MCA-KKVYPYPME[dnp]Kamide peptide substrate after 30 mins by FRET assay
T2 sequence (P15917 whole entry): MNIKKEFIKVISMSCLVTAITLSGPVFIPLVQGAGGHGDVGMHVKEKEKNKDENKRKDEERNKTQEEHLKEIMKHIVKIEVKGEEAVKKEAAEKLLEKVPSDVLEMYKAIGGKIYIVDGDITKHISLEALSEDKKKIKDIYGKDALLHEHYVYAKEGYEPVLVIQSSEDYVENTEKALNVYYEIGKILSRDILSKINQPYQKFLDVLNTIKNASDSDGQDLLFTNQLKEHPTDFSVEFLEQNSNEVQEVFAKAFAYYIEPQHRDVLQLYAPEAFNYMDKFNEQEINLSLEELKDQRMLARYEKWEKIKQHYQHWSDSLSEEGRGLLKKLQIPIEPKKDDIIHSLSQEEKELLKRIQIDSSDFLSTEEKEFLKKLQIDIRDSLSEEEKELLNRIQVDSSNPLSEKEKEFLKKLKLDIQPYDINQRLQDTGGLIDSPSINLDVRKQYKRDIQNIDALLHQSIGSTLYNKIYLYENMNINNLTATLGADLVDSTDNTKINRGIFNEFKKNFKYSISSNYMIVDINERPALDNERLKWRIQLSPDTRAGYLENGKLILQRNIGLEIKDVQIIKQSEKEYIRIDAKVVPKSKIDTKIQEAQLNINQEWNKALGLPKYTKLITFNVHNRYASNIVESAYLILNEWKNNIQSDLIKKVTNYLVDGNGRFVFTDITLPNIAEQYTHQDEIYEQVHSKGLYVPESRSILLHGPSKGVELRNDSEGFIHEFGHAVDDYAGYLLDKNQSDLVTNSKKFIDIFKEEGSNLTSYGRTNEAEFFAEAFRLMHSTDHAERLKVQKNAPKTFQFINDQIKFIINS

[3] = target: Botulinum neurotoxin type A (Clostridium botulinum) (UniProt P0DPI0); test: Inhibition of clostridium botulinum BoNT/A-mediated SNAP-25 substrate cleavage in chicken neurons at 30 uM preincubated for 15 mins before substrate addition
[4] = target: T3, Lethal factor (Bacillus anthracis) (UniProt P15917); test: Inhibition of Bacillus anthracis lethal factor using MCA-KKVYPYPME[dnp]Kamide peptide substrate at 100 uM after 30 mins by FRET assay
T3 sequence (whole entry): T2 sequence (P15917 whole entry)

[5] = target: Matrix metalloproteinase-9 (Homo sapiens, UniProt P14780); test: Inhibition of human MMP9
[6] = target: Botulinum neurotoxin type A (Clostridium botulinum) (UniProt P0DPI0); test: Inhibition of clostridium botulinum BoNT/A light chain assessed as residual activity using SNAP-25 as substrate at 50 uM after 90 mins measured after dialysis by FRET-based assay relative to 6-(4,5-dihydro-1H-imidazol-2-yl)-2-(4-(4-(4,5-dihydro-1H-imidazol-2-yl)phenoxy)phenyl)-1H-indole
How it was run: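 BoNT/A LC was co-incubated with inhibitor or a DMSO-equivalent control at 37 °C for 90 min. Samples were then dialysed (3,500 MWCO) against 20 mM HEPES pH 7.4, 10% glycerol, 0.05% Tween-20 for 20–24 h at 2–8 °C. Remaining activity was measured by the standard FRET assay.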

[7] = target: 72 kDa type IV collagenase (Homo sapiens, UniProt P08253); test: Inhibition of human MMP2
[8] = target: Botulinum neurotoxin type A (Clostridium botulinum) (UniProt P0DPI0); test: Inhibition of Clostridium botulinum BoNT/A light chain-mediated SNAP-25 substrate cleavage preincubated for 15 mins in presence of zinc ion before substrate addition by FRET assay
How it was run: (§2)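 The potential inactivator (2.5 or 5 mM) was preincubated with compound in the assay mixture for 15 min at 37 °C. 17-mer SNAP-25 substrate and BoNT/A LC were then added, and activity was read in the FRET assay (37 °C, 40 min, ex 398/em 485 nm).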

[9] = target: Botulinum neurotoxin type A (Clostridium botulinum) (UniProt P0DPI0); test: Ratio of Kinact to Ki for clostridium botulinum BoNT/A light chain
How it was run: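 BoNT/A LC was incubated with selected inhibitor concentrations for various times. Remaining activity was then measured by the FRET assay, and kobs/[I] was derived from the plotted data using a published method.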

[10] = target: Botulinum neurotoxin type A (Clostridium botulinum) (UniProt P0DPI0); test: Inhibition of Clostridium botulinum BoNT/A light chain-mediated SNAP-25 substrate cleavage preincubated for 15 mins in presence of glutathione before substrate addition by FRET assay; how it was run: as §2
[11] = target: T1, Botulinum neurotoxin type A; test: Inhibition of Clostridium botulinum BoNT/A light chain-mediated SNAP-25 substrate cleavage preincubated for 90 mins by FRET assay
How it was run: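 Compound was preincubated with BoNT/A LC for 90 min before the 40-min FRET assay (20 μM SNAP-25 peptide, 2 nM enzyme, 37 °C, ex 398/em 485 nm). IC50 is the concentration giving 50% inhibition.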

[12] = target: T1, Botulinum neurotoxin type A; test: Inhibition of Clostridium botulinum BoNT/A light chain after 40 mins by HPLC assay
How it was run: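 Incubation was at 37 °C for 40 min with 6 nM BoNT/A LC and 60 μM 17-mer SNAPtide substrate. Samples were separated by reverse-phase C18 HPLC, effluent was monitored at 365 nm, and peaks were quantified by integration.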

[13] = target: T4, Interstitial collagenase (Homo sapiens, UniProt P03956); test: Inhibition of human MMP1
T4 sequence (P03956 whole entry): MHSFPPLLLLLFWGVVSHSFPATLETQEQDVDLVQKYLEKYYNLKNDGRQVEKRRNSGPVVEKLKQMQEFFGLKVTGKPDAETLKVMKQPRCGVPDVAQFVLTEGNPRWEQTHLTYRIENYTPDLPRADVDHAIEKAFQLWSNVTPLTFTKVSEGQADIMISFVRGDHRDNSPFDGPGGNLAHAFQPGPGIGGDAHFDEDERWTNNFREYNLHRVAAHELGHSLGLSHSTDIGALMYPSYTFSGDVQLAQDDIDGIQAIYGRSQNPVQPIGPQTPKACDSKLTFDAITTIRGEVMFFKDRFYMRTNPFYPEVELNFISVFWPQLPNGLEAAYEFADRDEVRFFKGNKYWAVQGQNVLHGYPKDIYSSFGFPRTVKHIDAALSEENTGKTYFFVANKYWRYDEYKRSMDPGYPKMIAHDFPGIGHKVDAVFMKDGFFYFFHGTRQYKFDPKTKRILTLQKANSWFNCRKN

[14] = target: T5, Botulinum neurotoxin type B (Clostridium botulinum, UniProt P10844); test: Inhibition of Clostridium botulinum BoNT/B light chain after 40 mins by FRET-based assay
T5 sequence (P10844 whole entry): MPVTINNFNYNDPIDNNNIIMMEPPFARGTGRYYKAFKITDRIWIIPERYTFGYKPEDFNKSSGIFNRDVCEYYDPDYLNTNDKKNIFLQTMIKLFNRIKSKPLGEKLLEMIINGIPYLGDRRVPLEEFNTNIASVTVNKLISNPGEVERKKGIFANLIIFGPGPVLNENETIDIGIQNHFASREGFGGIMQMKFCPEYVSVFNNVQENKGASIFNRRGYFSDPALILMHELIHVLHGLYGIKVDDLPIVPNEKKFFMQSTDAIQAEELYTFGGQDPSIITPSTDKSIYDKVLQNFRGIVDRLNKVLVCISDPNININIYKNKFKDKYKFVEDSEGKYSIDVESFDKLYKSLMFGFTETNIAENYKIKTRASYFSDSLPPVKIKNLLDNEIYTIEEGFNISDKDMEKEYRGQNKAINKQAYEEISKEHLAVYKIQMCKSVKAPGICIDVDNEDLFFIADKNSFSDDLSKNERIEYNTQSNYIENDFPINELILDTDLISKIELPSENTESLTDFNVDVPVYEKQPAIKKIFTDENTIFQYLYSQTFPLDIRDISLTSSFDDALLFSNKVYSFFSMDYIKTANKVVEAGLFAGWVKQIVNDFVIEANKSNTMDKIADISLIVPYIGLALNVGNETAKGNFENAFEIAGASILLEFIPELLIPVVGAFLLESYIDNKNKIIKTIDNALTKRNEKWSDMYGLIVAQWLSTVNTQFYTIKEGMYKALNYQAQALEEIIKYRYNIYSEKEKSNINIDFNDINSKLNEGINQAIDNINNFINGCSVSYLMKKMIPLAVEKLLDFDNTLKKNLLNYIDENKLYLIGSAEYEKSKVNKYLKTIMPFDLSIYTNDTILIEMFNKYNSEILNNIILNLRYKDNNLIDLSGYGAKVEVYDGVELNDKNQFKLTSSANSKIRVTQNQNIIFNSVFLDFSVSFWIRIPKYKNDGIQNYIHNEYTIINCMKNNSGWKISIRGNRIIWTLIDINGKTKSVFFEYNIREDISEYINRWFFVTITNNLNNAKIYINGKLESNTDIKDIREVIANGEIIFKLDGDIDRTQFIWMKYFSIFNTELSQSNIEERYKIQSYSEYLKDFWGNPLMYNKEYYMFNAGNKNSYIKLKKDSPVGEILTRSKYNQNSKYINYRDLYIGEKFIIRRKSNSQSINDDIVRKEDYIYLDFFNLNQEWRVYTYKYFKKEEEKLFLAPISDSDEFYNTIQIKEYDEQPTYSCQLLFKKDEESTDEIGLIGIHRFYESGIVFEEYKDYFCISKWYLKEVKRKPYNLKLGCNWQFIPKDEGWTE

[15] = target: Botulinum neurotoxin type A (Clostridium botulinum) (UniProt P0DPI0); test: Inhibition of Clostridium botulinum BoNT/A light chain-mediated SNAP-25 substrate cleavage preincubated for 15 mins in presence of cysteine before substrate addition by FRET assay; how it was run: as §2
[16] = target: Botulinum neurotoxin type A (Clostridium botulinum) (UniProt P0DPI0)
[17] = target: T1, Botulinum neurotoxin type A; test: Inhibition of Clostridium botulinum botulinum neurotoxin type A light chain; how it was run: as §1

Chain of Botulinum neurotoxin type A (Clostridium botulinum) (P0DPI0 2-448 limits assumed): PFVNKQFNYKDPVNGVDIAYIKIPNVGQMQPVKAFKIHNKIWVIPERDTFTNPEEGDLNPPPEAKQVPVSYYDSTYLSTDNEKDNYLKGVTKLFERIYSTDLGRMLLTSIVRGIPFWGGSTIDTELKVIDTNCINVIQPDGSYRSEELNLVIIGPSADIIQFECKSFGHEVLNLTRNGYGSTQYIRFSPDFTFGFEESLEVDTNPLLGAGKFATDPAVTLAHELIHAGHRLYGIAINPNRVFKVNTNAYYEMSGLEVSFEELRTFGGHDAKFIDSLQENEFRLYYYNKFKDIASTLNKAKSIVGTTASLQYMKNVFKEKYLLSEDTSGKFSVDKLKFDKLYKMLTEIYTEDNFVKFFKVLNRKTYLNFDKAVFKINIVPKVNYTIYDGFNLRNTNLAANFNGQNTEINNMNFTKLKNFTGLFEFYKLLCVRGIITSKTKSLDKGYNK
T1 sequence (P0DPI0 2-448 limits assumed): as above
Chain of 72 kDa type IV collagenase (P08253 whole entry): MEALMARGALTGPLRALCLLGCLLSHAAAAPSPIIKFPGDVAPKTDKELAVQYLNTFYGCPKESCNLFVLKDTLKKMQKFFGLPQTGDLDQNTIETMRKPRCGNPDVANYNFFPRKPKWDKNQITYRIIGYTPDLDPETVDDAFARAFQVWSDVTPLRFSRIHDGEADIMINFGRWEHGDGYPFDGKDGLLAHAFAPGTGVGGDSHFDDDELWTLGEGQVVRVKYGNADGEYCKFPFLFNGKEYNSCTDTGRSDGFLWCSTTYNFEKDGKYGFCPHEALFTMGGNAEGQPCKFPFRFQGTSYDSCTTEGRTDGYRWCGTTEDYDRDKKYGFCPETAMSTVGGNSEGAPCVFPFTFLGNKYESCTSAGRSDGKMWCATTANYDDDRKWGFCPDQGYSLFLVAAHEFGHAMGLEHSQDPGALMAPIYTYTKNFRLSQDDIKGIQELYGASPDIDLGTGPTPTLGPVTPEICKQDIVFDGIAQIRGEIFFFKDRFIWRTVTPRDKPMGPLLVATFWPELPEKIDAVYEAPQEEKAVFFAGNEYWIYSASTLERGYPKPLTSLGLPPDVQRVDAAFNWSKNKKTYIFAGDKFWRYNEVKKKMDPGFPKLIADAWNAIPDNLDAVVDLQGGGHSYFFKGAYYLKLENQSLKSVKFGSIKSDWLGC
Chain of Matrix metalloproteinase-9 (P14780 whole entry): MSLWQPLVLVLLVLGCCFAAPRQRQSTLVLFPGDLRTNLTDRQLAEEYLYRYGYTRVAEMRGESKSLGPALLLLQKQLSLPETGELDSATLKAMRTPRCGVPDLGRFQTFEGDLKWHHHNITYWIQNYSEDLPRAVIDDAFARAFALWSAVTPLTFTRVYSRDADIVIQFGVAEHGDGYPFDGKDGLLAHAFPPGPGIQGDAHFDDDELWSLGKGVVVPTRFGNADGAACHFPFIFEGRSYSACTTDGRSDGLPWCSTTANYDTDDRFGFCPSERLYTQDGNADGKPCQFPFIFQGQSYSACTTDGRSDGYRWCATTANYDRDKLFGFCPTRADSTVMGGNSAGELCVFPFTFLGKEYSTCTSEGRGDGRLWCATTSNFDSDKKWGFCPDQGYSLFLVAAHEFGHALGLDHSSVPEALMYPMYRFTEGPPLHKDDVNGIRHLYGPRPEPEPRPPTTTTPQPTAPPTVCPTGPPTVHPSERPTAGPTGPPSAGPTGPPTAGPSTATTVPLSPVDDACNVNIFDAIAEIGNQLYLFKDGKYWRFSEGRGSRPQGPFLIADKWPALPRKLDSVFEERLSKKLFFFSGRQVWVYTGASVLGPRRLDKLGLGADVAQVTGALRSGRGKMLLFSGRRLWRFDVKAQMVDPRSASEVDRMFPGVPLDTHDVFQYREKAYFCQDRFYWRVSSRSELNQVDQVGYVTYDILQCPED

Row | Compound | IC50 [1] [µM] | IC50 [2] [µM] | other results
1 | N#C/C(=C\c1ccc(-c2cccs2)s1)c1nc2ccccc2o1 | > 100 |  | 
2 | N#C/C(=C\c1ccc(-c2cccs2)s1)c1ccc2ccccc2n1 | > 100 | > 100 | 
3 | COc1ccc(/C=C(\C#N)c2nc3ccccc3[nH]2)cc1Cl | > 100 | > 100 | 
4 | N#C/C(=C\c1ccc(-c2cccs2)s1)c1cc2ccccc2[nH]1 | > 100 | > 100 | 
5 | Cc1cc(/C=C(\C#N)c2nc3ccccc3[nH]2)sc1C | > 100 | > 100 | 
6 | Cc1ccc(/C=C(\C#N)c2nc3ccccc3[nH]2)s1 | > 100 | > 100 | 
7 | N#C/C(=C\c1ccc(-c2ccco2)s1)c1nc2ccccc2[nH]1 | 59 | > 100 | 
8 | N=C(N)c1ccc(Oc2ccc(-c3cc4ccc(C(=N)N)cc4[nH]3)cc2)cc1 |  |  | inhibition [3]: 42%
9 | N#C/C(=C\c1cccs1)c1nc2ccccc2[nH]1 | > 100 | > 100 | 
10 | COc1ccc(/C=C(\C#N)c2nc3ccccc3[nH]2)cc1Br | > 100 | > 100 | 
11 | N#C/C(=C\c1cc(-c2ccccc2)cnc1Cl)c1nc2ccccc2[nH]1 | > 100 | > 100 | 
12 | COc1ccc(/C=C(\C#N)c2nc3ccccc3[nH]2)cc1F | > 100 | > 100 | 
13 | N#C/C(=C\c1c[nH]c2ccc(Br)cc12)c1nc2ccccc2[nH]1 | > 100 |  | inhibition [4]: 60%
14 | Cc1c(/C=C(\C#N)c2nc3ccccc3[nH]2)sc2ccccc12 | > 100 | > 100 | 
15 | N#C/C(=C\c1ccc(-c2cccs2)s1)c1nc2ccccc2s1 | > 100 | > 100 | 
16 | N#C/C(=C\c1ccc(-c2ccccc2)cc1)c1nc2ccccc2[nH]1 | 86 | > 100 | 
17 | N#C/C(=C\c1ccc(-c2cccs2)o1)c1nc2ccccc2[nH]1 | > 100 | > 100 | 
18 | N#C/C(=C\c1ccc(-c2cccs2)s1)c1nc2ccccc2[nH]1 | 26 | > 100 | IC50 [5]: > 100 µM; Ratio [6]: 1.13; IC50 [7]: > 100 µM; inhibition [8]: Active; Ratio [9]: 326 M⁻¹ s⁻¹; inhibition [10]: Active; IC50 [11]: 17 µM; IC50 [12]: 29 µM; IC50 [13]: > 100 µM; IC50 [14]: > 100 µM; inhibition [15]: Active; TDI [16]: Active; inhibition [3]: 58%
19 | COc1ccc(/C=C(\C#N)c2nc3ccccc3[nH]2)cc1OC | > 100 | > 100 | 
20 | Cn1c(/C(C#N)=C/c2ccc(-c3cccs3)s2)[n+](C)c2ccccc21 | > 100 |  | 
21 | N#C/C(=C\c1c[nH]c2c1ccc1ccccc12)c1nc2ccccc2[nH]1 | > 100 | > 100 | 
22 | COc1ccc(/C=C(\C#N)c2nc3ccccc3[nH]2)cc1I | 7.2 | 74 | IC50 [5]: > 100 µM; Ratio [6]: 0.99; IC50 [7]: > 100 µM; inhibition [8]: Active; Ratio [9]: 979 M⁻¹ s⁻¹; inhibition [10]: inactive; IC50 [12]: 10 µM; IC50 [13]: > 100 µM; IC50 [14]: > 100 µM; inhibition [15]: inactive; inhibition [3]: < 10%
23 | N#C/C(=C\c1c(Cl)ncnc1Cl)c1nc2ccccc2[nH]1 |  | > 100 | 
24 | N#C/C(=C\c1c[nH]c2cccc([N+](=O)[O-])c12)c1nc2ccccc2[nH]1 | > 100 | > 100 | 
25 | COc1cc(/C=C(\C#N)c2nc3ccccc3[nH]2)cc(Cl)c1O | 59 | > 100 | 
26 | CSCC[C@H](NC(=O)[C@H](CCCCN)NC(=O)[C@@H](NC(=O)[C@H](C)NC(=O)[C@H](CCCNC(=N)N)NC(=O)C(S)Cc1ccccc1)[C@@H](C)O)C(=O)N[C@@H](CC(C)C)C(=O)O (stereo partly specified) (X1-RATKML-OH) |  |  | Ki [17]: 0.33 µM
